Legend:
HAT activity = details: ref Nair et al. 2001; cited from earlier work
lysine 8 on H4 = details: site regulated by HDAC3; ref Malvaez et al. 2013; cited from earlier work
[1] = test system: global histone H4 acetylation; assay: Immunocytochemistry of global histone H4 acetylation in BLA and dentate gyrus; format: in vivo, mice; details: 10 mg/kg IP, 1 h after administration, qualitative
Summary of the method: (§1)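 Mice received vehicle or test compound at 10 mg/kg IP (n = 2/group). They were perfused 1 h after dosing and brain tissue was processed for immunocytochemistry. Global acetyl-H3 or acetyl-H4 immunofluorescence was imaged with DAPI counterstain in the basolateral amygdala and hippocampal dentate gyrus. Assessment was qualitative, from photomicrographs of colocalization.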

C57BL/6J mice [2] = assay: Open-field test; format: in vivo; details: 10 mg/kg IP
[3] = 10 mg/kg IP, mouse
[4] = test system: other HDACs besides HDAC1, HDAC2, HDAC3, and HDAC10; assay: HDAC inhibitory potency against all 11 HDAC enzymes, remaining enzymes; format: biochemical; details: serial dilution starting at 20 μM
[5] = test system: global histone H3 acetylation; assay: Immunocytochemistry of global histone H3 acetylation in BLA and dentate gyrus; format: in vivo, mice; details: 10 mg/kg IP, 1 h after administration, qualitative
Summary of the method: as §1

C57BL/6J mice [6] = format: in vivo; details: 10 mg/kg IP after extinction training
Summary of the method: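 Adult male C57BL/6J mice, 8–12 wk, group-housed 1 wk at 24°C on a 12-h light–dark cycle with food and water ad libitum, tested in the light phase. At 48 h after fear conditioning, three CS trials in a novel Context B (Plexiglas over shock bars, red light, 1% ammonium hydroxide) were averaged to assign groups (n = 12/group) matched for freezing. Extinction training followed 24 h later. Retention tests of 15 CS trials were run 24 and 48 h later, with freezing to the CS scored automatically.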

C57BL/6J mice [7] = assay: Extinction retention tests after drug without extinction training; format: in vivo; details: 10 mg/kg IP without extinction training

Question: For `CC(/C=C/C(=O)NO)=C\[C@@H](C)C(=O)c1ccc(N(C)C)cc1` [trichostatin A], which “effect on HAT activity” value (HAT activity) is on record?
Answer: Its value is “inhibition of HAT activity”.

Question: Which “acetylation of lysine 8 on H4” value (lysine 8 on H4) does the source give for `Nc1cc(F)ccc1NC(=O)/C=C/c1cnn(C/C=C/c2ccccc2)c1` [RGFP966] here?
Answer: The value was “enhance acetylation”.

Question: What about the “global H4 acetylation in the BLA” value [1] of the same molecule?
Answer: The value was “Neither RGFP966 nor RGFP963 appear to alter”.

Question: What about the “global acetylation of histone H4 in the dentate gyrus” value [1] of the same molecule?
Answer: The value was “seem to decrease”.

Question: What about the “effect of drug on time spent in the center” value (C57BL/6J mice [2]; F(2,23) = 0.22, NS) of the same molecule?
Answer: Its value is “No significant effect”.

Question: What about the “effect of drug on distance traveled” value (C57BL/6J mice [2]; F(2,23) = 1.06, NS) of the same molecule?
Answer: Its value is “No significant effect”.

Question: And the “brain penetrance compared with RGFP963” value [3]?
Answer: Its value is “lower brain penetrance”.

Question: What about the “crossing of the blood brain barrier” value [3] of the same molecule?
Answer: The value was “able to cross the blood brain barrier”.

Question: What about the “time of maximum brain concentration post-drug administration” value [3] of the same molecule?
Answer: The value was 15 min.

Question: What about the “inhibition of any other HDACs” value [4] of the same molecule?
Answer: The value was “did not inhibit”.

Question: And the “global acetylation of histone H3 in the BLA” value ([5]; compared with vehicle)?
Answer: Its value is “seems to increase”.

Question: And the “global acetylation of histone H3 in the dentate gyrus” value [5]?
Answer: Its value is “seem to decrease”.

Question: What about the “effect on consolidation of cued fear extinction” value (C57BL/6J mice [6]) of the same molecule?
Answer: The value was “no effect”.

Question: And the “nonspecific effect on extinction retention” value (C57BL/6J mice [7])?
Answer: Its value is “does not nonspecifically enhance extinction retention”.
